Reference: BindingDB's records for doi:10.1016/j.bmc.2009.06.008 (University of Leipzig, 2009)

Biological target: Sonic hedgehog protein (Mus musculus, UniProt Q62226)
Test: Inhibition of SHH in mouse Shh-Light2 cells after 48 hrs by Gli1 reporter gene assay in presence of SAG
How it was run: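 Shh-Light II cells co-treated with the Hh activator SAG and inhibitor for 48 h. Cells washed with PBS and lysed, then firefly and constitutive Renilla luminescence read by dual-luciferase assay. IC50 from firefly/Renilla RLU/s plotted against concentration, Hill-slope non-linear regression. Highest concentration 5000 nM. 2–4 independent experiments, each in technical triplicate.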

**Q.** How did the IC50 turn out when `O=C(Nc1ccc(Cl)c(-c2nc3ccccc3[nH]2)c1)c1ccc(F)cc1` [N-(3-(1H-Benzo[d]imidazol-2-yl)-4-chlorophenyl)-4-fluorobenzamide] was run?
**A.** 251 nM

**Q.** `O=C(Nc1ccc(Cl)c(-c2nc3ccccc3[nH]2)c1)c1ccccc1` [N-(3-(1H-Benzo[d]imidazol-2-yl)-4-chlorophenyl)-benzamide] was tested. Which IC50 did it give?
**A.** 163 nM

**Q.** With `CCOc1cc(C(=O)Nc2ccc(Cl)c(-c3nc4ccccc4[nH]3)c2)cc(OCC)c1OCC` [N-(3-(1H-Benzo[d]imidazol-2-yl)-4-chlorophenyl)-3,4,5-triethoxybenzamide] as the compound, how does the IC50 read?
**A.** 97.9 nM

**Q.** How did the IC50 turn out when `CN(C)c1ccc(C(=O)Nc2ccc(Cl)c(-c3nc4ccccc4[nH]3)c2)cc1` [N-(3-(1H-Benzo[d]imidazol-2-yl)-4-chlorophenyl)-4-(dimethylamino)benzamide] was run?
**A.** 190 nM

**Q.** How did the IC50 turn out when `N#Cc1ccc(C(=O)Nc2ccc(Cl)c(-c3nc4ccccc4[nH]3)c2)cc1` [N-(3-(1H-Benzo[d]imidazol-2-yl)-4-chlorophenyl)-4-cyanobenzamide] was run?
**A.** 185 nM

**Q.** Which IC50 does the source give for `CCOc1cc(C(=O)Nc2cccc(-c3nc4ccccc4[nH]3)c2)cc(OCC)c1OCC` [N-(3-(1H-Benzo[d]imidazol-2-yl)phenyl)-3,4,5-triethoxybenzamide] here?
**A.** 1320 nM

**Q.** How did the IC50 turn out when `COc1ccccc1C(=O)Nc1ccc(Cl)c(-c2nc3ccccc3[nH]2)c1` [N-(3-(1H-Benzo[d]imidazol-2-yl)-4-chlorophenyl)-2-methoxybenzamide] was run?
**A.** 876 nM

**Q.** Which IC50 does the source give for `COc1cc(C(=O)Nc2ccc(Cl)c(-c3nc4ccccc4[nH]3)c2)cc(OC)c1OC` [N-(3-(1H-Benzo[d]imidazol-2-yl)-4-chlorophenyl)-3,4,5-trimethoxybenzamide] here?
**A.** 79.8 nM

**Q.** Which IC50 does the source give for `COc1ccc(C(=O)Nc2ccc(Cl)c(-c3nc4ccccc4[nH]3)c2)cc1` [N-(3-(1H-Benzo[d]imidazol-2-yl)-4-chlorophenyl)-4-methoxybenzamide] here?
**A.** 117 nM

**Q.** For `O=C(Nc1ccc(Cl)c(-c2nc3ccccc3[nH]2)c1)c1ccc(Cl)cc1` [N-(3-(1H-Benzo[d]imidazol-2-yl)-4-chlorophenyl)-4-chlorobenzamide], which IC50 is on record?
**A.** 224 nM

**Q.** For `CC1=C2C[C@H]3[C@@H](CC=C4C[C@@H](O)CC[C@@]43C)[C@@H]2CC[C@]12O[C@@H]1C[C@H](C)CN[C@H]1[C@H]2C`, which IC50 is on record?
**A.** 1310 nM

**Q.** How did the IC50 turn out when `O=C(Nc1ccc(Cl)c(-c2nc3ccccc3[nH]2)c1)c1cccc(C(F)(F)F)c1` [N-(3-(1H-Benzo[d]imidazol-2-yl)-4-chlorophenyl)-3-(trifluoromethyl)benzamide] was run?
**A.** 119 nM
